According to PubChem BioAssay:
Active and inactive are the calls of the source.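 The calls were made as follows, unless noted: active = inhibition of the reporter signal at or above 50%; inactive = inhibition below 50%.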

Tests used:
[1] = inhibitors of TNFa-induced NFkB p65 translocation, primary screen, imaging, HUVEC, MLSMR starter and 10KST1 sets (AID 438;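 active = inhibition above 20% together with a positive visual image hit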;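 also: compound added about 3h40 before a 20 min TNFalpha stimulation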;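 as to inhibition: signal is the nuclear over cytoplasmic p65 intensity ratio per well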); conditions: HUVEC TNFa-induced p65 nuclear translocation; cell count: measured here: nuclei count (cytotoxicity indicator), at 2.08 µM; inhibition: at 2 µM, stronger effect = higher value, 0% TNFa-plus-vehicle, 100% no-TNFa wells
[2] = inhibitors of mutant huntingtin aggregation, primary screen, imaging, exon1htt(103Q)mCFP cells, high-content imaging (AID 483;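 active = visual image review flags a hit and inhibition of aggregation exceeds 20%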;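 also: compound exposure lasted 3 days before fixation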;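 as to nuclei count: percent of the per-plate median nuclei count of sample wells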); conditions: exon1htt(103Q)mCFP cell line, aggregate imaging, at 2 µM; inhibition of aggregation: stronger effect = higher value; nuclei count: measured here: cell count, toxicity
[3] = inhibitors of E-selectin induction by TNFa, primary screen, imaging, HUVEC, immunofluorescence, MLSMR starter and 10KST1 sets (AID 487;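 active = visually confirmed hit in the image check and inhibition above 20%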;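 as to inhibition: signal is fraction of cell area covered by stained E-selectin grains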;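 as to nuclei count: 100% = median nuclei count of all wells on the same plate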); conditions: HUVEC TNFalpha-induced E-selectin immunofluorescence imaging, at 2 µM; inhibition: stronger effect = higher value; nuclei count: measured here: cell number, toxicity
[4] = molecular target: Voltage-gated potassium channel subunit beta-2 (Rattus norvegicus) (UniProt P62483); assay: KvBeta enzyme negative modulators, primary screen, biochemical, NADPH fluorescence (AID 622;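 active = fluorescence slope higher than the sample average by over 3 SD, cut at about -0.22 in these data, passing the limit was not always enough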;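 also: slope of raw intensity against log time taken from 70 to 1610 s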); conditions: recombinant KvBeta, 4-cyanobenzaldehyde reduction, at 10 µM, stronger effect = higher value
Voltage-gated potassium channel subunit beta-2 (Rattus norvegicus), sequence (P62483 whole entry, looked up): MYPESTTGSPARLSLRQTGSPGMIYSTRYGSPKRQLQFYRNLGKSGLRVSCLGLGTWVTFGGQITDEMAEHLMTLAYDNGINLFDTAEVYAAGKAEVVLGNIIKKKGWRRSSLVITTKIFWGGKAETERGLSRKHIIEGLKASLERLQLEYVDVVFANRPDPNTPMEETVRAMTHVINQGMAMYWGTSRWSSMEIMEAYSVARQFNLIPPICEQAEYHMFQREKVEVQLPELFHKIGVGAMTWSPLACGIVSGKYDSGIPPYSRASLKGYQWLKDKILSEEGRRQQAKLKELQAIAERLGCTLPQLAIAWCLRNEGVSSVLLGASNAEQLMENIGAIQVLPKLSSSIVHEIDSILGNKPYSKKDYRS

[5] = molecular target: Voltage-gated potassium channel subunit beta-2 (Rattus norvegicus) (UniProt P62483); assay: KvBeta positive modulators, primary screen, biochemical, NADPH fluorescence (AID 623;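 active = NADPH fluorescence slope more negative than the mean of all samples by about 3 SD, 99.7% confidence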;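 also: fluorescence intensity change per second fitted from 20 to 320 s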); conditions: Recombinant KvBeta, NADPH fluorescence decrease slope, 10 min; at 10 µM; stronger effect = lower value
[6] = molecular target: Muscarinic acetylcholine receptor M4 (Homo sapiens) (UniProt P08173); assay: compounds altering M4/GIRK thallium flux, either direction, primary screen, M4 allosteric agonist project, cell-based, HEK293 M4/GIRK, BTC-AM (AID 625;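 active = fluorescence slope after compound addition differing from the mean of all tested samples at 99.7% confidence, mostly higher but some lower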;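 also: thallium influx through GIRK channels coupled to M4 in HEK293 cells with BTC-AM dye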); conditions: at 10 µM, actives lie on both sides
Muscarinic acetylcholine receptor M4 (Homo sapiens), sequence (P08173 whole entry, looked up): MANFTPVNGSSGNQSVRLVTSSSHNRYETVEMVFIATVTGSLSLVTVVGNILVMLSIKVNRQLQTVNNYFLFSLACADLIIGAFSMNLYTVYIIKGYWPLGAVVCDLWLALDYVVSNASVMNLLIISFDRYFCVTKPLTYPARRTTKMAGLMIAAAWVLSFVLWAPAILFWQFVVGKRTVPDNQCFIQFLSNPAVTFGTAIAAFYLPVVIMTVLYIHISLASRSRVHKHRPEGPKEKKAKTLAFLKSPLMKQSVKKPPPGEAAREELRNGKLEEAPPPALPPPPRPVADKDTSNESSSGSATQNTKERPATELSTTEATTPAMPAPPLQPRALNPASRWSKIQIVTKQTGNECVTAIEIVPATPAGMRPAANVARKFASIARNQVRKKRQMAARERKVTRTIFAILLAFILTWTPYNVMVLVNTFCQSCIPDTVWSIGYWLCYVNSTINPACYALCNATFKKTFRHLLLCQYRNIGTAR
In short: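 Material: HEK293 cells with M4 receptor and GIRK channels; Times: cells overnight at 37 °C, BTC-AM loading 1 h, reads 2 min total; Technique: kinetic BTC-AM fluorescence sampled at 1 Hz, 10 s pre-addition baseline; Read-out basis: slope over 15–24 s of trace normalized to starting intensity; Controls: carbachol positive, DMSO negative.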

[7] = inhibitors of Sendai virus-induced IRF3 signaling, primary screen, TLR/RLR signaling modifier project, cell-based, Sendai virus stimulus, luciferase, 10K MLSCN set (AID 602276;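 active = inhibition at or above 50% at 10 µM; inactive = inhibition below 50%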;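 also: firefly luciferase from ISG56 promoter only with Renilla not read in this screen; 0% = Sendai virus plus DMSO and 100% = medium plus DMSO without virus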); conditions: HEK293 RL24 IRF3 luciferase reporter, at 10 µM, stronger effect = higher value
[8] = inhibitors of poly I:C-induced TLR3 signaling, primary screen, cell-based, poly I:C stimulus, luciferase, 10K MLSCN set (AID 602277); conditions: HEK293-TLR3 RL24 IRF3 luciferase reporter, at 10 µM, stronger effect = higher value

| Compound | cell count [1] | inhibition [1] | inhibition of aggregation [2] | nuclei count [2] [%] | inhibition [3] | nuclei count [3] [%] | fluorescence slope [4] | NADPH fluorescence slope [5] | fluorescence slope [6] | inhibition [7] | inhibition [8] |
| --- | --- | --- | --- | --- | --- | --- | --- | --- | --- | --- | --- |
| O=C(c1nc2n(n1)C(c1ccc(Cl)cc1)C=C(c1ccccc1)N2)N1CCOCC1 (stereo not drawn) | 811 | -3.9% (inactive) | 10.6% (inactive) | 126 | 14.2% (inactive) | 110 | -0.0865 (active) | -1.6e-06 (inactive) | 0.00624 (inactive) | 9.43% (inactive) | -4.24% (inactive) |
| COCn1c(COc2ccccc2)nc2ccccc21 | 478 | 9.6% (inactive) | -10.6% (inactive) | 114 | 29% (inactive) | 123 | -0.248 (inactive) | -1.5e-05 (inactive) | 0.00599 (inactive) | -20.6% (inactive) | -112% (inactive) |
| Cc1cc(SCC(N)=O)nc(SCC(=O)c2ccccc2)n1 | 584 | -3.3% (inactive) | -8.2% (inactive) | 105 | 16.8% (inactive) | 91.6 | -0.585 (inactive) | -5.2e-05 (inactive) | 0.00307 (inactive) | 10.5% (inactive) | 21% (inactive) |
| CCn1c2ccccc2c2cc(NC(=O)Cc3ccc(S(=O)(=O)N4CCOCC4)s3)ccc21 | 343 | -0.2% (inactive) | 29.4% (inactive) | 115 | -10.9% (inactive) | 109 | -0.502 (inactive) | 1e-05 (inactive) | 0.00333 (inactive) | 25.9% (inactive) | 26.4% (inactive) |
| COC(=O)Nc1ccc(S(=O)(=O)N2CCN(c3ccc(F)cc3)CC2)cc1 | 381 | -3.7% (inactive) | 12.1% (inactive) | 100 | -124% (inactive) | 123 | -0.564 (inactive) | -0.000131 (inactive) | 0.00356 (inactive) | 6.88% (inactive) | 13.6% (inactive) |
| Cn1c(=O)oc2cc(S(=O)(=O)N3CCC(C(=O)Nc4ccc(OC(F)(F)F)cc4)CC3)ccc21 | 261 | 6.9% (inactive) | 19.4% (inactive) | 103 | -19.6% (inactive) | 75.1 | -0.572 (inactive) | -1.9e-05 (inactive) | 0.00653 (inactive) | 12.1% (inactive) | 17% (inactive) |
| Cc1ccc2c(c1)c1c(n2CC(O)Cn2c(C)nc3ccccc32)/C(=N\O)CCC1 (stereo not drawn) | 459 | 2.7% (inactive) | -25.1% (inactive) | 14.1 | -15.9% (inactive) | 103 | -0.433 (inactive) | 9.2e-05 (inactive) | 0.00656 (inactive) | 7.68% (inactive) | -1.8% (inactive) |
| NC(=O)C1(N2CCCCC2)CCN(C2CC(=O)N(Cc3cccs3)C2=O)CC1 (stereo not drawn) | 378 | -2.6% (inactive) | 5.2% (inactive) | 82.9 | -117% (inactive) | 84.9 | -0.458 (inactive) | -3.2e-05 (inactive) | 0.00707 (inactive) | 10.3% (inactive) | 20.4% (inactive) |
| COc1cccc(N2CCN(Cc3nc(N)nc(Nc4ccccc4OC)n3)CC2)c1 | 495 | 2.9% (inactive) | -8.8% (inactive) | 97.2 | 2.5% (inactive) | 104 | -0.562 (inactive) | -3.3e-05 (inactive) | 0.00593 (inactive) | 19% (inactive) | 17.2% (inactive) |
| Cc1cc(-c2nc3ncccc3o2)ccc1N | 306 | -8.9% (inactive) | 23.3% (inactive) | 102 | -35.5% (inactive) | 99.8 | -0.0237 (inactive) | 9.6e-08 (inactive) | 0.00386 (inactive) | -34.7% (inactive) | -101% (inactive) |
| Cc1nn(-c2ccc(F)cc2)c2sc(C(=O)OCC(=O)N3CCC(C)CC3)cc12 | 359 | -4.2% (inactive) | -8.8% (inactive) | 95.7 | 0.8% (inactive) | 106 | -0.514 (inactive) | -3.9e-05 (inactive) | 0.00495 (inactive) | -2.34% (inactive) | -1.01% (inactive) |
| COc1ccc(-c2coc3c(CN4CCCCC4)c(O)c(CN4CCCCC4)c(O)c3c2=O)cc1 | 367 | -17% (inactive) | 8.6% (inactive) | 85.4 | -63.6% (inactive) | 103 | -0.566 (inactive) | -2.2e-05 (inactive) | 0.00504 (inactive) | 5.54% (inactive) | 32.3% (inactive) |
| COc1ccc(-c2noc(-c3cc(Cl)ccc3Cl)n2)cc1OC | 686 | -10.5% (inactive) | -10.9% (inactive) | 104 | 14.6% (inactive) | 86.8 | -0.526 (inactive) | -2.2e-05 (inactive) | 0.00828 (inactive) | 0.153% (inactive) | -15.5% (inactive) |
| CC(=O)c1nnn(-c2nc(N3CCCC3)nc(N(c3ccccc3)c3ccccc3)n2)c1C | 558 | 8.9% (inactive) | 2.6% (inactive) | 109 | 51.9% (inactive) | 95.1 | -0.58 (inactive) | -5.5e-05 (inactive) | 0.00803 (inactive) | 15.9% (inactive) | 26.9% (inactive) |
| CCC(=O)N1CCc2cc(Br)cc(S(=O)(=O)CCC(=O)NCC3CCCO3)c21 (stereo not drawn) | 628 | 2.7% (inactive) | 12.7% (inactive) | 76.3 | -113% (inactive) | 107 | -0.312 (inactive) | -3.4e-05 (inactive) | 0.00706 (inactive) | 11.2% (inactive) | 9.46% (inactive) |
| c1cnn(-c2cc(N3CCOCC3)ncn2)c1 | 301 | -5% (inactive) | 20.4% (inactive) | 85.2 | 2.8% (inactive) | 101 | -0.5 (inactive) | 7.1e-05 (inactive) | 0.0047 (inactive) | -15.2% (inactive) | -21.2% (inactive) |
| Cn1c(=O)c2c(nc(NCCc3ccccc3)n2CC(=O)NCCc2ccccc2)n(C)c1=O | 339 | 2.5% (inactive) | 6.2% (inactive) | 94.2 | -86.4% (inactive) | 105 | -0.575 (inactive) | 2.8e-06 (inactive) | 0.00514 (inactive) | 30.2% (inactive) | 31.9% (inactive) |
| N#Cc1cc2sc3nnc(-c4ccncc4)n3c2cc1C#N | 728 | 10.9% (inactive) | -17.6% (inactive) | 49.6 | 22.9% (inactive) | 77.1 | -0.529 (inactive) | 1.4e-05 (inactive) | 0.0043 (inactive) | 5.55% (inactive) | -16.8% (inactive) |
| Nc1nnc(SCCOc2ccccc2)s1 | 417 | -0.9% (inactive) | 2.2% (inactive) | 108 | -70% (inactive) | 98.8 | -0.535 (inactive) | -1.2e-05 (inactive) | 0.00525 (inactive) | -8.16% (inactive) | -14% (inactive) |
| CC(=O)Oc1cccc(/C=c2\sc3nc(-c4ccco4)nn3c2=O)c1 | 324 | -0.6% (inactive) | -30% (inactive) | 103 | -69.5% (inactive) | 80.7 | -0.549 (inactive) | -3e-05 (inactive) | 0.00624 (inactive) | 21.5% (inactive) | 16.1% (inactive) |
| CNC(=O)CN(C#N)c1nc(N(C)C)nc(N(C)C)n1 | 349 | -2.3% (inactive) | 5.1% (inactive) | 92.5 | -47.6% (inactive) | 114 | -0.553 (inactive) | -2.5e-05 (inactive) | 0.00632 (inactive) | 6.17% (inactive) | 10.6% (inactive) |
| Cc1cccc(-c2noc(CCC(=O)Nc3ccccc3)n2)c1 | 430 | 9.5% (inactive) | 7.6% (inactive) | 92.6 | 68.5% (inactive) | 140 | -0.289 (inactive) | -2.3e-05 (inactive) | 0.00559 (inactive) | -7.26% (inactive) | -4.8% (inactive) |
| COC(=O)C(C)Oc1ccc2c3c(c(=O)oc2c1)CCCCC3 (stereo not drawn) | 648 | -7.8% (inactive) | -24.4% (inactive) | 106 | -170% (inactive) | 103 | -0.496 (inactive) | -1.7e-05 (inactive) | 0.00349 (inactive) | 9.54% (inactive) | 12.4% (inactive) |
| CCCC(=O)N=C1SC2CS(=O)(=O)CC2N1c1ccc(CC)cc1 (stereo not drawn) | 286 | 20.4% (inactive) | 23.4% (inactive) | 87 | 26.4% (inactive) | 98.5 | -0.402 (inactive) | -3.7e-05 (inactive) | 0.0062 (inactive) | 15.3% (inactive) | 24.6% (inactive) |
| COc1cc(CC(=O)Nc2ncc(C)s2)cc(OC)c1OC | 524 | -6.7% (inactive) | 20.3% (inactive) | 78.3 | -68.3% (inactive) | 113 | -0.501 (inactive) | 7.8e-05 (inactive) | 0.00592 (inactive) | 19.3% (inactive) | 18.5% (inactive) |
| COc1ccccc1-c1noc(-c2ccco2)n1 | 691 | 7.2% (inactive) | 16.8% (inactive) | 82.3 | 6% (inactive) | 101 | -0.554 (inactive) | -4.8e-05 (inactive) | 0.00616 (inactive) | -44.2% (inactive) | -96.7% (inactive) |
| CCOC(=O)c1nnn(CC(=O)Nc2cccc(OC)c2)c1C(=O)OCC | 395 | 8% (inactive) | 20.4% (inactive) | 89 | -10.7% (inactive) | 106 | -0.416 (inactive) | -3.9e-05 (inactive) | 0.00731 (inactive) | 9.94% (inactive) | 14.1% (inactive) |
| Cc1c(C(=O)O)oc2ccc(S(=O)(=O)NCCC3=CCCCC3)cc12 | 652 | 9.2% (inactive) | 5% (inactive) | 88 | -36.3% (inactive) | 114 | -0.454 (inactive) | 4.4e-05 (inactive) | 0.0068 (inactive) | 3.33% (inactive) | 15.9% (inactive) |
